Data as given in ChEMBL document CHEMBL1133612, “Analogues of amonafide and azonafide with novel ring systems” (J Med Chem, 2000).

Columns and labels:
Type in all cases: functional, cell-based
L1210 [1] = test: Tested for inhibitory activity against murine cell line […], a strain resistant to doxorubicin using MTT assay.; conditions: Mus musculus
Summary of the method: (§1)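 Murine L1210 leukaemia cells were tested as a drug-sensitive strain and as a multiple drug-resistant strain that is P-glycoprotein positive. Growth inhibition in both strains was read by MTT assay.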

L1210 [2] = test: Tested for inhibitory activity against murine cell line […], a strain sensitive to doxorubicin using MTT assay.; conditions: Mus musculus; summary of the method: as §1
MCF7 [3] = test: Tested for inhibitory activity against human tumor cell line D40, a strain resistant to doxorubicin of breast carcinoma using sulforhodamine B assay.
MCF7 [4] = test: Tested for inhibitory activity against human tumor cell line MCF7, a strain resistant to mitoxantrone of breast carcinoma using sulforhodamine B assay.
MCF7 [5] = test: Tested for inhibitory activity against human tumor cell line MCF7, a strain sensitive to doxorubicin of breast carcinoma using sulforhodamine B assay.
UACC-375 = test: Tested for inhibitory activity against human tumor cell line UA375 of melanoma using sulforhodamine B assay.
WiDr [6] = test: Tested for inhibitory activity against a multi drug resistant (MDR) strain of human colon carcinoma WiDr using sulforhodamine B assay (it is MRP positive but non-P-glycoprotein).
WiDr [7] = test: Tested for inhibitory activity against a sensitive strain of human colon carcinoma WiDr using sulforhodamine B assay (it is MRP positive but non-P-glycoprotein).
[8] = Tested for inhibitory activity against human tumor cell line A549 (a non small, drug resistant cell line that does not produce P-glycoprotein) of lung carcinoma using sulforhodamine B assay.
OVCAR-3 [9] = test: Tested for inhibitory activity against human tumor cell line OVCAR-3, a resistant ovarian carcinoma using sulforhodamine B assay.
L1210 [10] = test: Tested for inhibitory activity against murine cell line […] leukemia, a strain resistant to doxorubicin using MTT assay.; conditions: Mus musculus; summary of the method: as §1
L1210 [11] = test: Tested for inhibitory activity against murine cell line […] leukemia, a strain sensitive to doxorubicin using MTT assay.; conditions: Mus musculus; summary of the method: as §1
OVCAR-3 [12] = test: Tested for inhibitory activity against human tumor cell line OVCAR-3 a resistant ovarian carcinoma using sulforhodamine B assay.

Compound	IC50 (L1210 [1]) [nM]	IC50 (L1210 [2]) [nM]	IC50 (MCF7 [3]) [nM]	IC50 (MCF7 [4]) [nM]	IC50 (MCF7 [5]) [nM]	IC50 (UACC-375) [nM]	IC50 (WiDr [6]) [nM]	IC50 (WiDr [7]) [nM]	IC50 [8] [nM]	IC50 (OVCAR-3 [9]) [nM]	IC50 (L1210 [10]) [nM]	IC50 (L1210 [11]) [nM]	IC50 (OVCAR-3 [12]) [nM]
CN(C)CCN1C(=O)c2cc(NC(=O)C(C)(C)C)cc3cc4c(c(c23)C1=O)CCCC4	1530	984	1300	1000	1700	4270	1500	1200	850	4270	–	–	–
CN(C)CCN1C(=O)c2cccc3c2c(cc2cccc(N)c23)C1=O	50	54	290	150	130	244	460	240	37	68	–	–	–
CC(=O)Nc1ccc2cc3c(c4c2c1C(=O)N(CCN(C)C)C4=O)CCCC3	36	60	130	40	40	132	240	31	32	48	–	–	–
CN(C)CCN1C(=O)c2cccc3c2c(cc2c(Cl)cccc23)C1=O	513	769	80	19	60	513	110	20	22	513	–	–	–
CN(C)CCN1C(=O)c2cccc3c2c(cc2c([N+](=O)[O-])cccc23)C1=O	50	50	170	180	150	175	175	135	154	50	–	–	–
CN(C)CCN1C(=O)c2c(N)ccc3cc4c(c(c23)C1=O)CCCC4	2	11	110	130	120	187	450	79	13	80	–	–	–
COc1cccc2c1C(=O)c1c(O)c3c(c(O)c1C2=O)C[C@@](O)(C(=O)CO)C[C@@H]3O[C@H]1C[C@H](N)[C@H](O)[C@H](C)O1 [DOXORUBICIN]	–	–	–	–	–	–	–	–	22	–	–	–	–
CN(C)CCN1C(=O)c2cccc3c2c(cc2cccnc23)C1=O	26	43	400	320	210	309	370	195	220	862	–	–	–
O=C1c2c(O)ccc(O)c2C(=O)c2c(NCCNCCO)ccc(NCCNCCO)c21 [MITOXANTRONE]	–	10	–	–	9	–	–	8	3	6	–	–	–
CN(C)CCN1C(=O)c2cc3cccnc3c3ccc(N)c(c23)C1=O	186	233	310	310	270	117	210	160	170	466	–	–	–
CN(C)CCN1C(=O)c2cccc3c2c(cc2ccccc23)C1=O	165	197	500	280	220	564	420	240	220	564	–	–	–
CN(C)CCN1C(=O)c2cccc3c2c(cc2ncccc23)C1=O	–	–	320	230	170	617	260	110	32	–	367	493	986
CN(C)CCN1C(=O)c2cccc3c2c(cc2c(O)cccc23)C1=O	1350	810	560	340	625	540	500	320	420	810	–	–	–
CN(C)CCN1C(=O)c2cc(N)cc3cc4c(c(c23)C1=O)CCCC4	26	73	900	320	240	610	1600	230	170	488	–	–	–
CN(C)CCN1C(=O)c2cccc3c2c(cc2cccc([N+](=O)[O-])c23)C1=O	501	751	620	440	360	751	2400	800	950	626	–	–	–
CN(C)CCN1C(=O)c2cccc3c2c(cc2cccc(O)c23)C1=O	540	540	675	390	625	405	2300	260	160	675	–	–	–
CN(C)CCN1C(=O)c2cccc3c2c(cc2c(N)cccc23)C1=O	54	54	590	550	550	1080	525	280	280	541	–	–	–
CN(C)CCN1C(=O)c2cccc3cc(N)cc(c23)C1=O [AMONAFIDE]	–	–	–	–	–	–	–	–	1100	–	–	–	–
COc1cccc2c1cc1c3c(cccc32)C(=O)N(CCN(C)C)C1=O	1560	520	820	900	860	520	1300	900	870	20	–	–	–
CN(C)CCN1C(=O)c2cccc3cc4c(c(c23)C1=O)CCCC4	8	11	230	150	100	223	220	130	18	70	–	–	–
CN(C)CCN1C(=O)c2cccc3cc4ccccc4c(c23)C1=O [AZONAFIDE]	–	–	–	–	–	–	–	–	10	–	–	–	–
CC(=O)Nc1ccc2c3c(cc4cccnc42)C(=O)N(CCN(C)C)C(=O)c13	127	424	290	270	270	212	195	130	150	424	–	–	–
CN(C)CCN1C(=O)c2c(NC(=O)C(C)(C)C)ccc3cc4c(c(c23)C1=O)CCCC4	1750	2190	2000	1300	950	8750	800	750	750	656	–	–	–
CN(C)CCN1C(=O)c2cccc3c2c(cc2cccc(Cl)c23)C1=O	231	256	286	150	160	179	380	220	45	385	–	–	–
